# TAAR1 agonist: human TAAR1 agonists, primary screen, Fluo-8 calcium fluorescence, CHO RD-HGA16 cells; Trace amine-associated receptor 1 (Homo sapiens), Q96RJ0; vehicle wells 0%, saturating PEA agonist 100%; activation, % at 3 µM; 0.99% of 360,000 active; AID 624467, 2012;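 active = activation above the mean activation of all test compounds in the run plus 3 SD, cut at about 38% in these data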
# Target sequence (Q96RJ0 whole entry, looked up): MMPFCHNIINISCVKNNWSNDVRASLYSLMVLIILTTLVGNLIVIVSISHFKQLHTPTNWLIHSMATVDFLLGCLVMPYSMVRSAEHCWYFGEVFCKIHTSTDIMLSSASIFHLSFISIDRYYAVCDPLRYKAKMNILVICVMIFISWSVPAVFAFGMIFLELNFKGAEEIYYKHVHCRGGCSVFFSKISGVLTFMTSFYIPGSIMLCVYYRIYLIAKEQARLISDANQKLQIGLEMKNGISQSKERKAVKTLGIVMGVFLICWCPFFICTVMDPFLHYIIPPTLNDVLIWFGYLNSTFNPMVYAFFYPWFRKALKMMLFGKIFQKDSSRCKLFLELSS
#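 Assay system: CHO-derived RD-HGA16 cells with stable Gα16 and human TAAR1; timing: 17-24 h seeding, 75 min 37 °C dye, 30 min RT; read-out: % activation from peak over basal fluorescence ratio, DMSO-to-PEA scaled; measured by: kinetic Fluo-8 calcium fluorescence; benchmarks: low control DMSO, high control PEA (EC100); doses: 3 µM single concentration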
# OX1R antag-1: OX1R (HCRTR1) antagonists, primary screen, fluorescence, CHO/OX1R cells, Fluo-8 calcium, orexin A; AID 434989, 2010; inhibition, % at 5 µM; 0.43% of 330,000 active; Fluo-8 calcium fluorescence;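 active = inhibition above its plate's threshold, mean inhibition of all tested compounds on the plate plus 3 SD, cut at about 37% in these data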
# GalR3 antagonist: GalR3 antagonists in HEK293 cells, primary screen, cell-based, fluorescence readout; HEK293 GalR3-CNG cAMP membrane potential fluorescence; galR3 body fused to GalR1 C-terminus; inhibition, % at 3 µM; 0.44% of 360,000 active;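 active = inhibition above the screen-wide average plus 3 SD, cut at about 13% in these data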;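 note: forskolin and galanin both at EC90 stimulate the cells; cAMP rise reported by CNG channel membrane potential dye signal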
# TAAR1 antagonist: human TAAR1 antagonists, primary screen, Fluo-8 calcium fluorescence, CHO RD-HGA16 cells; Trace amine-associated receptor 1 (Homo sapiens), Q96RJ0; antagonist; inhibition, % at 3 µM; 1.5% of 360,000 active;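 active = inhibition above a per-plate cutoff, the mean inhibition of test compounds on that plate plus 3 SD, cut at about 49% in these data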
#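 Test system – hTAAR1-expressing CHO RD-HGA16 cells, Gα16-coupled · Reagent – β-PEA at EC80 concentration, post-compound challenge · Compound dosing – 3 µM, single point · Timing – 140 s kinetic read after compound, 140 s after agonist · Detection – Fluo-8 intracellular calcium dye fluorescence, real-time kinetic reads · Control set – DMSO and EC80 PEA controls · Repeats – n of 1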
# CHO parental Ca: ATP-evoked calcium signal inhibitors, parental CHO, primary screen, counter-screen for OX1R antagonist project, cell-based, fluorescence, Fluo-8 calcium dye; parental CHO-K1, ATP-induced calcium, Fluo-8 fluorescence; inhibition, % at 5.6 µM; 0.63% of 330,000 active; AID 463079, 2010;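 active = inhibition above that plate's mean sample inhibition plus 3 SD, cut at about 26% in these data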
#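 Material – parental CHO cells · Reagent – ATP stimulus · Compound – single nominal dose of 5.6 µM per compound · Detection – Fluo-8 fluorescence · Read-out basis – percent inhibition of calcium signal · Controls – ATP-challenged DMSO wells low, unchallenged DMSO wells high · Repeats – no replicates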
# OX1R antag-2: antagonists of human orexin 1 receptor (OX1R) | OX1R-expressing cells, FRET antagonist read-out | Orexin/Hypocretin receptor type 1 (Homo sapiens), O43613 | inhibition, % at 6.6 µM | AID 485270, 2010 | 1.8% of 330,000 active; in the data active = inhibition mostly above about 38%, no sharp cut-off; inactive = mostly below about 40%
# GalR3 conf: GalR3 antagonist hit confirmation, cell-based, fluorescence, triplicate; shares compounds with GalR3 antagonist; HEK293 GalR3 CNG cAMP biosensor, membrane potential fluorescence; galR3 fused to GalR1 carboxy tail; challenged with forskolin and galanin at EC90; inhibition, % at 3 µM; 59% of 1,600 active;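 active = inhibition above the primary screen's cutoff, the mean inhibition of all screened compounds plus 3 SD, cut at about 13% in these data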
# HEK-CNG parental: nonspecific cAMP agonists in parental HEK-CNG cells, counter-screen for GalR3 antagonist project, cell-based, fluorescence, high throughput; shares compounds with GalR3 antagonist; HEK293-CNG parental cells, cAMP membrane potential fluorescence; normalised: DMSO wells 0%, forskolin wells 100%; activation, % at 3 µM; 10% of 1,600 active; AID 652268, 2013; in the data active = activation above about 1.3%
# Numbers stand for hits; - = inactive; . = not tested or not shown. An excerpt weighted towards active compounds, which were near 4.3% of everything screened.
SMILES,TAAR1 agonist,OX1R antag-1,GalR3 antagonist,TAAR1 antagonist,CHO parental Ca,OX1R antag-2,GalR3 conf,HEK-CNG parental
O=C(c1cc(S(=O)(=O)N2CCN(c3ccccc3)CC2)ccc1Cl)N1CCCCCCC1,-,-,-,-,-,-,.,.
CCC(=O)c1ccc(OCC(=O)Nc2cccc(S(=O)(=O)N3CCCCCC3)c2)cc1,-,.,98.2,-,.,.,97.3,-
COc1cc(C2Nc3ccc4ncccc4c3C3=C2C(=O)CCC3)cc(OC)c1O (configuration not stated),-,-,13,-,-,68,-,-
COc1ccc(-c2noc(CCC(=O)NCCCN3CCC(Cc4ccccc4)CC3)n2)cc1,-,-,76,-,-,-,-,6.1
Cc1cc(NC(=O)COC(=O)C(Cc2ccccc2)NC(=O)c2ccco2)no1 (configuration not stated),-,-,13,-,-,-,14,-
CC(=O)NCCC1CCN(c2nc3nonc3nc2N(C)Cc2ccccc2)CC1,-,-,19.6,-,-,-,-,-
Nc1ccn(-c2ccc(Cl)cc2)c(=O)c1,-,-,-,-,-,-,.,.
CCOc1ccc2c(c1)c1nc3ccccc3nc1n2C,-,.,-,-,.,.,.,.
O=C1c2ccccc2-c2onc3c(N4CCN(CCO)CC4)cc(N4CCN(C(=O)c5ccco5)CC4)c1c23,-,-,-,-,-,-,.,.
O=c1[nH]cccc1-c1nc2ccccc2n1Cc1ccc(F)cc1,-,-,87.2,-,-,-,-,-
CN(C)S(=O)(=O)N1CCC(Oc2cccc(C(=O)NC3CCCCCC3)c2)CC1,-,-,28.9,-,-,-,99.9,-
CCC(=O)c1ccccc1OCCCN1CCC(Cc2ccccc2)CC1,-,-,-,-,-,-,.,.
COCCn1c(=O)c2ccccc2c2ccccc2c1=O,-,-,-,-,-,-,.,.
O=C1NCC(COc2cccc3ccccc23)O1 (configuration not stated),-,-,19,-,-,-,-,-
CC1=C(C(=O)N(C)C)CC(CC(=O)NCC2CCCCC2)C(=O)N1Cc1ccc(F)cc1 (configuration not stated),-,.,-,-,.,.,.,.
CCCN1C(=O)c2[nH]nc(-c3cc(Cl)c(C)cc3O)c2C1c1ccc(O)c(OC)c1 (configuration not stated),-,-,20,-,-,-,-,-
CC(C)NS(=O)(=O)c1ccc(OCC(=O)Nc2ccc3c(c2)OCO3)c(Cl)c1,-,-,-,-,-,-,.,.
CO[C@H]1CN(C)C(=O)c2cc(NC(=O)c3cc(C)on3)ccc2OC[C@@H](C)N(C(=O)C2CC2)C[C@H]1C,-,.,-,-,.,.,.,.
O=[N+]([O-])c1ccc2c(c1)C(=NO)c1cc(Cl)c(Cl)cc1-2,-,.,-,-,.,.,.,.
C#CCOCCOCCOCCNc1nc(N2CCN(C(=O)[C@H]([C@@H](C)CC)n3cc(CCC(=O)O)nn3)CC2)nc(N2CCN(C(=O)[C@H](CCCCN)n3cc(CCC(=O)O)nn3)CC2)n1,-,.,.,-,.,.,-,-
Cc1ccc(Nc2c(-c3ccc(N4CCOCC4)cc3)nc3cnccn23)cc1,-,-,16,-,-,-,-,-
Fc1cc2ncn(Cc3ccccc3)c2cc1F,-,-,.,-,-,-,-,-
